Laboratory results reported in ChEMBL document CHEMBL1144529, “A library of novel hydroxamic acids targeting the metallo-protease family: design, parallel synthesis and screening” (Bioorg Med Chem, 2007).

Target: T1, Aminopeptidase N (Sus scrofa, UniProt P15145)
T1 sequence (P15145 whole entry): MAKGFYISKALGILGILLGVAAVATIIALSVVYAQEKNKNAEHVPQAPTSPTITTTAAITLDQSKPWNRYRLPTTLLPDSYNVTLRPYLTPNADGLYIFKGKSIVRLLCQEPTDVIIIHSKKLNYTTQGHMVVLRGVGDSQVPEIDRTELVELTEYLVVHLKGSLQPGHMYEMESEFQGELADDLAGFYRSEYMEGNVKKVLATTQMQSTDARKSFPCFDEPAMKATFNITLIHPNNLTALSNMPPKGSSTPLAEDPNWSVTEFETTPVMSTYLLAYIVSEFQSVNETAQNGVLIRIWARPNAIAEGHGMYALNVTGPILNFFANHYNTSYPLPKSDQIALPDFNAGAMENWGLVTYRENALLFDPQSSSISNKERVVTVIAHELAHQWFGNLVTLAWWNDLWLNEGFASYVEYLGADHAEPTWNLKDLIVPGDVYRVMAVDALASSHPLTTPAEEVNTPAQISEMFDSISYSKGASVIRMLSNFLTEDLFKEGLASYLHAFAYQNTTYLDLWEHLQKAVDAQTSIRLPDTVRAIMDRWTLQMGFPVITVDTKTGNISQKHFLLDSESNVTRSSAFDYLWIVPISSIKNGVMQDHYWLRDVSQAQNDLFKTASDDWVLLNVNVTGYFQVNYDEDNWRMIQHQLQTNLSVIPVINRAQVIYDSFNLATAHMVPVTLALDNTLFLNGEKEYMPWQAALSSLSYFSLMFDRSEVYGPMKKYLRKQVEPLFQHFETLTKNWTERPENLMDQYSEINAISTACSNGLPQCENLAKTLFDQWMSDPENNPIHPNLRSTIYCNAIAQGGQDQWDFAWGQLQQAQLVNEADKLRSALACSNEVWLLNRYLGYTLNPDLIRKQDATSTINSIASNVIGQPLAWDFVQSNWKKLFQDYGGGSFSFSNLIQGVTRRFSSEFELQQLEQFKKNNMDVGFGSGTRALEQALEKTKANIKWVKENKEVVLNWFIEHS
Test: Inhibition of microsomal […] aminopeptidase in pig kidney
Method in brief: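 Porcine kidney microsomal APN, ammonium sulfate suspension diluted 600-fold in Tris-HCl (25 mM, pH 7.4). Activity compared with enzyme run without inhibitor.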

| IC50 [nM] | SMILES |
| --- | --- |
| > 10000 | O=C(NO)C(Cc1ccccc1)C(=O)NCc1ccccc1 (centres undefined) |
| 590 | CC(C)CC(C(=O)NO)C(=O)NCc1ccccc1 (centres undefined) |
| > 10000 | O=C(NO)C(Cc1cccc(Oc2ccccc2)c1)C(=O)NCc1ccccc1 (centres undefined) |
| > 10000 | O=C(NO)C(Cc1ccccc1)C(=O)NCCCCc1ccccc1 (centres undefined) |
| 718 | Cn1c(CC(C(=O)NO)C(=O)NCc2ccccc2)nc2ccccc21 (centres undefined) |
| 443 | CC(C)CC(C(=O)NO)C(=O)NCc1cccc(Oc2ccccc2)c1 (centres undefined) |

The remaining lines, values behind:

| SMILES | IC50 [nM] |
| --- | --- |
| CC(C)CC(C(=O)NO)C(=O)NCCCc1ccccc1 (centres undefined) | 528 |
| CC(C)CC(C(=O)NO)C(=O)NCCc1ccccc1 (centres undefined) | 984 |
| CC(C)CC(C(=O)NO)C(=O)NCc1ccc(Cl)cc1 (centres undefined) | 2520 |
| CC(C)CC(C(=O)NO)C(=O)NCCCCc1ccccc1 (centres undefined) | 82 |
| CC(C)CC(C(=O)NO)C(=O)N1CCC(Cc2ccccc2)CC1 (centres undefined) | 452 |
| O=C(NO)C(Cc1cccc(Oc2ccccc2)c1)C(=O)NCCCCc1ccccc1 (centres undefined) | > 10000 |
| CC(C)CC(C(=O)NO)C(=O)NC1CCc2ccccc2C1 (centres undefined) | 3040 |
| CC(C)CC(C(=O)NO)C(=O)NCc1ccc(F)cc1 (centres undefined) | 3000 |
